Laboratory results from ChEMBL document CHEMBL1138881, “Application of phosphoramidate ProTide technology significantly improves antiviral potency of carbocyclic adenosine derivatives” (J Med Chem, 2006).
pEC50: −log10 of the molar value.

What was measured:
HepG2 = experiment: Cytotoxicity against HepG2 2.2.15 cells; format: functional; details: Homo sapiens
Outline: (§1)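 HepG2 2.2.15 cells, which produce HBV constitutively, were seeded at 5 × 10³ per well. Drug-containing medium was replaced every other day for 9 days. Virions in the supernatant were captured on anti-HBsAg plates, and their DNA was quantified by PCR against an HBV standard curve and normalized to untreated cells. For cell growth, monolayers were ethanol-fixed and stained with bisbenzimide H33342, and fluorescence was compared with untreated cells. SI = CC₅₀/EC₅₀.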

MT4 = experiment: Cytotoxicity against MT4 cells; format: functional; details: Homo sapiens
Outline: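 Exponentially growing MT-4 cells were resuspended at 5 × 10⁵ cells/mL in RPMI 1640 with 20% FBS and 20% IL-2. They were infected with HIV-1 IIIB (100 × TCID₅₀ per well) for 1 h at 37 °C, with mock-infected cells run in parallel. The suspension was diluted 6-fold onto serially diluted compound and incubated for 5 days at 37 °C in 5% CO₂. MTS staining was read at 492 nm.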

[1] = system: Human immunodeficiency virus 1; experiment: Antiviral activity against HIV1 3B in MT4 cells; format: functional, organism-based; details: Human immunodeficiency virus 1, 3B
Outline: (§2)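 MT-4 cells at 4.5 × 10⁵ cells/mL were infected with 100 CCID₅₀/mL of HIV-1 or HIV-2. Viable cells were then counted after trypan blue staining, and EC₅₀ was derived from these viable-cell counts.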

Hepatitis B virus = experiment: Antiviral activity against HBV in HepG2 2.2.15 cells; format: functional, organism-based; outline: as §1
CEM cells (Homo sapiens) = experiment: Cytotoxicity against CEM cells
[2] = system: Human immunodeficiency virus 2; experiment: Antiviral activity against HIV2 ROD in CEM cells; format: functional, organism-based; details: Human immunodeficiency virus 2, ROD, CCRF-CEM
Outline: (§3)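 CEM cells at 4.5 × 10⁵ cells/mL were infected with 100 CCID₅₀/mL of HIV-1 or HIV-2. Giant-cell formation was scored microscopically. EC₅₀ was the concentration preventing syncytium formation by 50%.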

[3] = system: Human immunodeficiency virus 1; experiment: Antiviral activity against HIV1 3B in CEM cells; format: functional, organism-based; details: Human immunodeficiency virus 1, 3B, CCRF-CEM; outline: as §3
[4] = system: Human immunodeficiency virus 2; experiment: Antiviral activity against HIV2 ROD in MT4 cells; format: functional, organism-based; details: Human immunodeficiency virus 2, ROD; outline: as §2
Cynomolgus monkey [5] = experiment: Metabolic stability in cynomolgus monkey liver S9 fraction; format: ADME, Macaca fascicularis
Outline: (§4)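 Pooled cynomolgus S9 (liver or intestinal segments), test compound 10 µM final, 37 °C, DMSO <1% final; reaction started with NADPH 2.5 mM final. Aliquots taken at 0 (preincubation), 10, 20, 30 and 60 min, quenched with cold acetonitrile, centrifuged; supernatant parent measured by LC/MS/MS. Stability given as % remaining from pre- vs postincubation peak areas.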

Cynomolgus monkey [6] = experiment: Metabolic stability in cynomolgus monkey intestine S9 fraction; format: ADME, Macaca fascicularis; outline: as §4

SMILES	CC50 (HepG2)	CC50 (MT4)	pEC50 [1]	pEC50 (Hepatitis B virus)	CC50 (CEM cells (Homo sapiens))	pEC50 [2]	pEC50 [3]	pEC50 [4]	Stability (Cynomolgus monkey [5])	Stability (Cynomolgus monkey [6])
Nc1ncnc2c1ncn2[C@@H]1C=C[C@H](CO)C1	> 200 µM	> 100 µM	4.10	6.01						
COC(=O)[C@H](C)NP(=O)(OC[C@H]1CC[C@@H](n2cnc3c(N)ncnc32)C1)Oc1ccccc1 (stereo partly specified)	> 2 µM	> 12.5 µM	5.74	6.22						
COC(=O)[C@H](NP(=O)(OC[C@H]1C=C[C@@H](n2cnc3c(N)ncnc32)C1)Oc1ccccc1)C(C)C (stereo partly specified)	> 200 µM	> 16 µM	5.64	6.22	230 µM	5.00	5.12	4.85		
COC(=O)[C@@H](CC(C)C)NP(=O)(OC[C@H]1C=C[C@@H](n2cnc3c(N)ncnc32)C1)Oc1ccccc1 (stereo partly specified)	> 2 µM	< 16 µM	> 6.00	6.89	88.5 µM	5.46	5.80	6.03		
CCOC(=O)c1ccccc1OP(=O)(N[C@@H](C)C(=O)OC)OC[C@H]1C=C[C@@H](n2cnc3c(N)ncnc32)C1 (stereo partly specified)	12 µM	< 4 µM	> 6.59	8.40	4.17 µM	7.24	7.28		25%	80%
COC(=O)[C@H](Cc1ccccc1)NP(=O)(OC[C@H]1C=C[C@@H](n2cnc3c(N)ncnc32)C1)Oc1ccccc1 (stereo partly specified)	9 µM	16 µM	7.00	8.35						
COC(=O)[C@@H](C)NP(=O)(OC[C@H]1C=C[C@@H](n2cnc3c(N)ncnc32)C1)Oc1ccccc1 (stereo partly specified)	> 200 µM	> 100 µM	5.69	7.58					41%	94%
COC(=O)C[C@@H](NP(=O)(OC[C@H]1C=C[C@@H](n2cnc3c(N)ncnc32)C1)Oc1ccccc1)C(=O)OC (stereo partly specified)	> 2 µM	> 10 µM	5.68	7.70	≥ 250 µM	4.82	5.30	5.43		
COC(=O)[C@H]1CCCN1P(=O)(OC[C@H]1C=C[C@@H](n2cnc3c(N)ncnc32)C1)Oc1ccccc1 (stereo partly specified)	> 2 µM	227 µM	3.93	< 5.70	≥ 250 µM	3.98	3.96	3.98		
Nc1ncnc2c1ncn2[C@H]1C=C[C@@H](CO)C1	> 200 µM	> 500 µM	4.82	4.28						
COC(=O)[C@H](CCSC)NP(=O)(OC[C@H]1C=C[C@@H](n2cnc3c(N)ncnc32)C1)Oc1ccccc1 (stereo partly specified)	16 µM	> 5 µM	6.80	7.52	85.8 µM	6.00	6.28	6.68	0%	66%
COC(=O)[C@H](C)NP(=O)(OC[C@H]1C=C[C@@H](n2cnc3c(N)ncnc32)C1)Oc1ccc(Cl)cc1 (stereo partly specified)	> 2 µM	2 µM	8.05	8.52	3.11 µM	7.33	7.82	7.74		
COC(=O)[C@@H](Cc1ccccc1)NP(=O)(OC[C@H]1C=C[C@@H](n2cnc3c(N)ncnc32)C1)Oc1ccccc1 (stereo partly specified)	200 µM	> 40 µM	5.55	6.15	108 µM	5.06	5.05	5.23		
COC(=O)[C@H](Cc1ccc(O)cc1)NP(=O)(OC[C@H]1C=C[C@@H](n2cnc3c(N)ncnc32)C1)Oc1ccccc1 (stereo partly specified)	> 2 µM	26.9 µM	6.24	7.30	110 µM	4.74	5.27	6.14	0%	0%
COC(=O)[C@H](C)NP(=O)(OC[C@H]1C=C[C@@H](n2cnc3c(N)ncnc32)C1)Oc1ccc(Cl)c(Cl)c1 (stereo partly specified)	> 2 µM	> 4 µM	7.11	8.30	13 µM	6.96	7.05	7.12		
CCOC(=O)[C@H](C)NP(=O)(OC[C@H]1C=C[C@@H](n2cnc3c(N)ncnc32)C1)Oc1ccccc1 (stereo partly specified)	22 µM	> 25 µM	7.77	7.70					15%	39%
COC(=O)[C@H](C)NP(=O)(OC[C@H]1C=C[C@@H](N2C=NC3C(N)=NC=NC32)C1)Oc1ccc(C(F)(F)F)cc1 (stereo partly specified)	0.72 µM	5.87 µM	7.46	> 8.49	6.4 µM	7.22	7.22	7.34		
CC[C@H](C)[C@H](NP(=O)(OC[C@H]1C=C[C@@H](n2cnc3c(N)ncnc32)C1)Oc1ccccc1)C(=O)OC (stereo partly specified)	76 µM	> 5 µM	6.02	7.22	118 µM	5.46	5.68	5.95	0%	69%
Nc1ncnc2c1ncn2[C@@H]1CC[C@H](CO)C1	> 200 µM	> 10 µM	< 5.00	4.21						
COC(=O)[C@@H]1CCCN1P(=O)(OC[C@H]1C=C[C@@H](n2cnc3c(N)ncnc32)C1)Oc1ccccc1 (stereo partly specified)	> 2 µM	> 10 µM	5.28	6.29	92.1 µM	5.12	5.46	4.68		
COC(=O)[C@H](C)NP(=O)(OC[C@H]1C=C[C@@H](n2cnc3c(N)ncnc32)C1)Oc1ccc([N+](=O)[O-])cc1 (stereo partly specified)	> 2 µM	10 µM	6.92	8.15	17.4 µM	7.00	7.00	6.77		
COC(=O)[C@H](CCCCN)NP(=O)(OC[C@H]1C=C[C@@H](n2cnc3c(N)ncnc32)C1)Oc1ccccc1.O=C(O)C(F)(F)F (stereo partly specified)	> 100 µM	> 25 µM	4.82	5.70	> 250 µM	3.82	4.60	4.57	95%	17%
COC(=O)[C@@H](Cc1c[nH]c2ccccc12)NP(=O)(OC[C@H]1C=C[C@@H](n2cnc3c(N)ncnc32)C1)Oc1ccccc1 (stereo partly specified)	> 2 µM	> 40 µM	4.88	6.70	93.4 µM	4.60	4.70	4.66		
COC(=O)[C@H](C)NP(=O)(OC[C@@H]1C=C[C@H](n2cnc3c(N)ncnc32)C1)Oc1ccccc1 (stereo partly specified)	5.4 µM	3.7 µM	6.52	5.40						
COC(=O)[C@@H](CCSC)NP(=O)(OC[C@H]1C=C[C@@H](n2cnc3c(N)ncnc32)C1)Oc1ccccc1 (stereo partly specified)	> 2 µM	> 25 µM	5.60	6.66	211 µM	5.10	5.12	5.46		
COC(=O)C[C@H](NP(=O)(OC[C@H]1C=C[C@@H](n2cnc3c(N)ncnc32)C1)Oc1ccccc1)C(=O)OC (stereo partly specified)	> 2 µM	> 16 µM	6.49	7.30	> 50 µM	5.46	5.96	6.59	4%	8%
COC(=O)[C@H](C)NP(=O)(OC[C@H]1C=C[C@@H](n2cnc3c(N)ncnc32)C1)Oc1cccc(C(F)(F)F)c1 (stereo partly specified)									45%	92%
Nc1ncnc2c1ncn2[C@H]1CC[C@@H](CO)C1	> 200 µM	> 125 µM	4.30	4.48						
COC(=O)[C@H](Cc1ccc(OC(C)(C)C)cc1)NP(=O)(OC[C@H]1C=C[C@@H](n2cnc3c(N)ncnc32)C1)Oc1ccccc1 (stereo partly specified)	> 2 µM	19.8 µM	6.96	7.59	79.7 µM	5.26	5.52	6.89		
C[C@H](NP(=O)(OC[C@H]1C=C[C@@H](n2cnc3c(N)ncnc32)C1)Oc1ccccc1)C(=O)OCc1ccccc1 (stereo partly specified)	5 µM	255 µM	8.05	8.12					0%	0%
